Experimental data as given in article PMC9064907 (RSC Advances, 2019).
Where two headings read alike, the source gives them in different places.

Experiments:
[1] = system: HCT-116 (human colorectal carcinoma); test: MTT cytotoxicity assay, HCT-116; type: cell-based; settings: for IC50: read-out: IC50 (µM) ± SD HCT-116; for Therapeutic index (TI) HCT-116: TI = IC50 against normal cells (RPE-1)/IC50 against cancer cells (HCT-116)
Outline: (§1)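 Cells were kept in DMEM with 10% heat-inactivated FBS and penicillin/streptomycin at 37 °C under 5% CO2. MTT (2.5 mg mL−1) was added for 4 h, formazan dissolved in DMSO and A570 read. Viability is % of untreated control. Triplicates were repeated on three days; mean ± SD; IC50 by probit analysis.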

[2] = system: MCF-7 (human breast adenocarcinoma); test: MTT cytotoxicity assay, MCF-7; type: cell-based; settings: for IC50: read-out: IC50 (µM) ± SD MCF-7; for Therapeutic index (TI) MCF-7: TI = IC50 against normal cells (RPE-1)/IC50 against cancer cells (MCF-7)
Outline: as §1

[3] = system: RPE-1 (human normal Retina pigmented epithelium); test: MTT cytotoxicity assay, RPE-1 normal cells; type: cell-based; settings: read-out: IC50 (µM) ± SD RPE-1
Outline: as §1

MCF-7 cells [4] = test: Apoptosis quantification by flow cytometry; type: cell-based, human; settings: MCF-7, treated at IC50 (2: 18.7 µM; 14: 15.6 µM), 24 h; for apoptosis percentage, early apoptosis: control 1.84 ± 0.63; for apoptosis percentage, late apoptosis: control 2.94 ± 0.5%
MCF-7 cells [5] = test: Apoptosis detection by fluorescent Hoechst 33258 staining; type: cell-based, human; settings: MCF-7, treated at IC50 (2: 18.7 µM; 14: 15.6 µM), 24 h
[6] = MTT assay, 48 h, normal RPE-1 cells

SMILES	IC50 ([1]; Homo sapiens, HCT-116, 48 h)	Therapeutic index (TI) HCT-116 [1]	IC50 ([2]; Homo sapiens, MCF7, 48 h)	Therapeutic index (TI) MCF-7 [2]	IC50 ([3]; Homo sapiens, RPE-1, 48 h)	IC50 ([1]; MTT assay, 48 h, HCT-116)	IC50 ([2]; MTT assay, 48 h, MCF-7)	IC50 [3, 6]	apoptosis percentage, early apoptosis (MCF-7 cells [4])	apoptosis percentage, late apoptosis (MCF-7 cells [4])	Nuclear morphological changes (Hoechst 33258) (MCF-7 cells [5])
COC(=O)c1ccc(-n2nc(SC)nc2N)cc1 [Compound 16, methyl 4-(5-amino-3-(methylthio)-1H-1,2,4-triazol-1-yl)benzoate]	37.3 ± 6.1 µM	1.0	23.4 ± 3.5 µM	1.7	39.1 ± 9.9 µM	–	–	–	–	–	–
COc1ccc(O)c(/C=N/c2nc(Oc3ccccc3)nn2-c2ccc(C(=O)O)cc2)c1 [Compound 11, (E)-4-(5-((2-Hydroxy-5-methoxybenzylidene)amino)-3-phenoxy-1H-1,2,4-triazol-1-yl)benzoic acid]	33.1 ± 4.4 µM	1.8	27.5 ± 4.1 µM	2.1	58.5 ± 10.7 µM	–	–	–	–	–	–
COc1cc(/C=N/c2nc(SC)nn2-c2ccc(C(=O)O)cc2)ccc1O [Compound 7, (E)-4-(5-((4-Hydroxy-3-methoxybenzylidene)amino)-3-(methylthio)-1H-1,2,4-triazol-1-yl)benzoic acid]	29.8 ± 4.2 µM	2.1	29.4 ± 5.3 µM	2.1	61.1 ± 12.5 µM	–	–	–	–	–	–
CSc1nc(NC(=S)NCc2ccccc2)n(-c2ccc(C(=O)O)cc2)n1 [Compound 13, 4-(3-(Methylthio)-5-(3-benzylylthioureido)-1H-1,2,4-triazol-1-yl)benzoic acid]	–	2.1	–	2.7	–	30.1 ± 4.1 µM	23.4 ± 4.6 µM	63.9 ± 13.5 µM	–	–	–
CSc1nc(/N=C/c2cc(C)ccc2O)n(-c2ccc(C(=O)O)cc2)n1 [Compound 3, (E)-4-(5-((2-Hydroxy-5-methylbenzylidene)amino)-3-(methylthio)-1H-1,2,4-triazol-1-yl)benzoic acid]	36 ± 6.1 µM	1.2	23.9 ± 1.6 µM	1.8	43.9 ± 10.5 µM	–	–	–	–	–	–
CSc1nc(/N=C/c2ccc(O)cc2)n(-c2ccc(C(=O)O)cc2)n1 [Compound 9, (E)-4-(5-((4-Hydroxybenzylidene)amino)-3-(methylthio)-1H-1,2,4-triazol-1-yl)benzoic acid]	39.1 ± 5.6 µM	1.7	34.8 ± 5.5 µM	2.0	68 ± 16.7 µM	–	–	–	–	–	–
Cc1ccc(O)c(/C=N/c2nc(Oc3ccccc3)nn2-c2ccc(C(=O)O)cc2)c1 [Compound 10, (E)-4-(5-((2-Hydroxy-5-methylbenzylidene)amino)-3-phenoxy-1H-1,2,4-triazol-1-yl)benzoic acid]	33.7 ± 5.2 µM	2.2	30.3 ± 5.3 µM	2.4	74 ± 16.5 µM	–	–	–	–	–	–
CSc1nc(N)n(-c2ccc(C(=O)O)cc2)n1 [Compound 1, 4-(5-Amino-3-(methylthio)-1H-1,2,4-triazol-1-yl)benzoic acid]	41.8 ± 6.5 µM	1.5	32.9 ± 5.3 µM	1.9	61 ± 13.9 µM	–	–	–	–	–	–
O=C(O)c1ccc(-n2nc(Oc3ccccc3)nc2/N=C/c2cc([N+](=O)[O-])ccc2O)cc1 [Compound 12, (E)-4-(5-((2-Hydroxy-5-nitrobenzylidene)amino)-3-phenoxy-1H-1,2,4-triazol-1-yl)benzoic acid]	26.8 ± 4.5 µM	2.3	21.6 ± 3.1 µM	2.9	62.8 ± 13.9 µM	–	–	–	–	–	–
CSc1nc(/N=C/c2cc([N+](=O)[O-])ccc2O)n(-c2ccc(C(=O)O)cc2)n1 [Compound 5, (E)-4-(5-((2-Hydroxy-5-nitrobenzylidene)amino)-3-(methylthio)-1H-1,2,4-triazol-1-yl)benzoic acid]	24 ± 4.5 µM	2.5	20 ± 4.1 µM	3.0	60.2 ± 12.8 µM	–	–	–	–	–	–
O=C(O)c1ccc(-n2nc(Oc3ccccc3)nc2NC(=S)NCc2ccccc2)cc1 [Compound 15, 4-(5-(3-Benzylylthioureido)(3-phenoxy)-1H-1,2,4-triazol-1-yl)benzoic acid]	–	3.8	–	3.8	–	23.9 ± 4.5 µM	24 ± 4.3 µM	91.6 ± 15.9 µM	–	–	–
COc1cccc2c1C(=O)c1c(O)c3c(c(O)c1C2=O)C[C@@](O)(C(=O)CO)C[C@@H]3O[C@H]1C[C@H](N)[C@H](O)[C@H](C)O1 [Doxorubicin, reference compound]	22.6 ± 3.9 µM	2.8	19.7 ± 3.1 µM	3.3	64 ± 13.2 µM	–	–	–	–	–	–
CSc1nc(/N=C/c2cc(Br)ccc2O)n(-c2ccc(C(=O)O)cc2)n1 [Compound 6, (E)-4-(5-((5-Bromo-2-hydroxybenzylidene)amino)-3-(methylthio)-1H-1,2,4-triazol-1-yl)benzoic acid]	37.6 ± 6.4 µM	1.6	31.3 ± 5.1 µM	1.9	59.4 ± 11.7 µM	–	–	–	–	–	–
CSc1nc(/N=C/c2cccc(O)c2)n(-c2ccc(C(=O)O)cc2)n1 [Compound 8, (E)-4-(5-((3-Hydroxybenzylidene)amino)-3-(methylthio)-1H-1,2,4-triazol-1-yl)benzoic acid]	34.6 ± 6.1 µM	2.0	31.2 ± 5.6 µM	2.2	70.1 ± 15.3 µM	–	–	–	–	–	–
COc1ccc(O)c(/C=N/c2nc(SC)nn2-c2ccc(C(=O)O)cc2)c1 [Compound 4, (E)-4-(5-((2-Hydroxy-5-methoxybenzylidene)amino)-3-(methylthio)-1H-1,2,4-triazol-1-yl)benzoic acid]	35.2 ± 5.2 µM	1.6	27.3 ± 4.2 µM	2.0	55.3 ± 11.1 µM	–	–	–	–	–	–
CSc1nc(NC(=S)NCCc2ccccc2)n(-c2ccc(C(=O)O)cc2)n1 [Compound 14, 4-(3-(Methylthio)-5-(3-phenethylthioureido)-1H-1,2,4-triazol-1-yl)benzoic acid]	28.3 ± 5.2 µM	1.6	15.6 ± 2.2 µM	2.9	45.8 ± 8.9 µM	–	–	–	29.11 ± 1.44%	45.47 ± 2.10%	DNA fragmentation and typical marks of apoptosis are evident
Nc1nc(Oc2ccccc2)nn1-c1ccc(C(=O)O)cc1 [Compound 2, 4-(5-Amino-3-phenoxy-1H-1,2,4-triazol-1-yl)benzoic acid]	25.7 ± 4.1 µM	2.4	18.7 ± 3.5 µM	3.3	61.2 ± 10.9 µM	–	–	–	17.82 ± 1.30%	24.91 ± 1.98%	DNA fragmentation and typical marks of apoptosis are evident
CS(=O)(=O)c1nc(N)n(-c2ccc(C(=O)O)cc2)n1 [Compound 17, 4-(5-amino-3-(methylsulfonyl)-1H-1,2,4-triazol-1-yl) benzoic acid]	34.2 ± 5.2 µM	1.4	21.9 ± 4.2 µM	2.2	48.5 ± 9.8 µM	–	–	–	–	–	–
